As a reminder, the T/C is the result in the treated group divided by that in the control group, in per cent.

Drawing on ChEMBL document CHEMBL1154565, “Cytotoxic constituents of the roots of Ekmanianthe longiflora” (2000), this text covers Activity, EC50 and T/C for nine compounds.

The test system of one assay is BC1. The assay can be described thus: (§1) Cytotoxicity against human BC1 cells. The class given is functional.
The next assay concerns M109 (Mus musculus). The assay is described as follows: Cytotoxicity against mouse M109 cells. The following applies: for EC50: read-out: ED50 (the source's name).
The test system of a further assay is LNCaP. The assay can be described thus: Cytotoxicity against human LNCaP cells. The class given is functional. The following applies: for EC50: read-out: ED50 (the source's name).
For another assay, the system named is Lo1. The assay is described as follows: (§2) Cytotoxicity against human […] cells. The class given is functional.
The test system of another assay is Col2. The assay is described as follows: Cytotoxicity against human Col2 cells. The class given is functional. The following applies: for EC50: read-out: ED50 (the source's name).
A further assay relates to SK-N-SH. The assay can be described thus: Cytotoxicity against human SK-N-SH cells. The class given is functional. Conditions: for EC50: read-out: ED50 (the source's name).
Assay [1] deals with KB-V. The assay can be described thus: (§3) Cytotoxicity against human multidrug resistant KB-V cells. The class given is functional.
A further assay relates to SW626. The assay can be described thus: Cytotoxicity against human SW626 cells. The following applies: for EC50: read-out: ED50 (the source's name). Type of assay: functional.
The test system of assay [2] is KB-V. The assay can be described thus: (§4) Cytotoxicity against human multidrug resistant KB-V cells in presence of vinblastine. The class given is functional.
The subject of a further assay is KB. The assay is described as follows: Cytotoxicity against human KB cells. Type of assay: functional. The following applies: for EC50: read-out: ED50 (the source's name).
Assay [3] can be described thus: as §1. Type of assay: functional. The following applies: read-out: ED50 (the source's name).
Assay [4] is described as follows: as §2. Type of assay: functional. The following applies: read-out: ED50 (the source's name).
The nature of assay [5]: as §3. Type of assay: functional. Conditions: KBV, read-out: ED50 (the source's name).
The nature of assay [6]: as §4. Type of assay: functional. The following applies: KBV, read-out: ED50 (the source's name).
The next assay relates to P388. The assay can be described thus: Antitumor activity against mouse P388 leukemia system at 72 mg/kg, ip relative to control. Conditions: route intraperitoneal. Type of assay: functional. Put shortly:
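Six female CDF1 mice per group received 10^6 P-388 cells i.p. in 0.5 mL RPMI medium. Starting one day later, test compound was given i.p. daily for 5 days, with doses of 8, 24 and 72 mg/kg/injection. Read-out was survival, reported as % T/C (median survival of treated over control ×100). T/C ≥125% was taken as significant.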

Structures are written as SMILES. In brackets after ≈: the same amount, converted by molar mass. Activity calls are given as the source filed them. The calls are words filed in the database; no cut-off is given here.

As for `CC(C)=CC[C@H]1C[C@H](O)c2ccccc2C1=O`, the result with BC1, with M109 (Mus musculus), with LNCaP, in the assay with Lo1, in the assay on Col2 and with SK-N-SH was inactive. Besides, the outcome in the assay with KB-V [1], with SW626, in the assay on KB-V [2] and with KB was inactive.

On to `CC(C)(O)[C@H]1C[C@H]2C(=O)c3ccccc3[C@@H](O)[C@@H]2O1` (relative stereo), for which the result in the assay with BC1, in the assay with M109 (Mus musculus), with LNCaP, in the assay on Lo1, in the assay with Col2 and in the assay with SK-N-SH was inactive. Further, the outcome in the assay on KB-V [1], in the assay with SW626, with KB-V [2] and in the assay with KB was inactive.

For the compound `CC1(C)CCC2=C(O1)C(=O)c1ccccc1C2=O` [ALPHA-LAPACHONE], the EC50 in assay [3] came out at 6.7 mg/L (≈ 27.7 µM); with M109 (Mus musculus), 9 mg/L (≈ 37.1 µM); with LNCaP it was 7.1 mg/L (≈ 29.3 µM); in [4], 5.3 mg/L (≈ 21.9 µM); with Col2, 9.9 mg/L (≈ 40.9 µM); with SK-N-SH it was 5.1 mg/L (≈ 21.1 µM). Further, the EC50 was determined as 12.9 mg/L (≈ 53.2 µM) in [5], 3 mg/L (≈ 12.4 µM) in the assay on SW626, 8.3 mg/L in assay [6] and 13 mg/L (≈ 53.7 µM) in the assay with KB.

As for `C=C(C)C1CC2=C(O1)C(=O)c1ccccc1C2=O` (stereo not drawn) [DEHYDROISO-ALPHA-LAPACHONE], the EC50 turned out to be 1 mg/L (≈ 4.16 µM) in assay [3]; 0.4 mg/L (≈ 1.66 µM) with M109 (Mus musculus); 0.2 mg/L (≈ 0.832 µM) with LNCaP; 0.2 mg/L (≈ 0.832 µM) in assay [4]; 0.2 mg/L (≈ 0.832 µM) in the assay on Col2; 0.2 mg/L (≈ 0.832 µM) in the assay with SK-N-SH. For the same compound, the EC50 in [5] came out at 0.5 mg/L (≈ 2.08 µM); with SW626, 0.3 mg/L (≈ 1.25 µM); in assay [6], 0.3 mg/L; with KB, 0.2 mg/L (≈ 0.832 µM).

Take `CC(O)c1cc2c(o1)C(=O)c1ccccc1C2=O` (stereo unspecified): the EC50 in assay [3] was found to be 3.2 mg/L (≈ 13.2 µM); with M109 (Mus musculus), 1.8 mg/L (≈ 7.43 µM); with LNCaP, 3.5 mg/L (≈ 14.4 µM); in assay [4], 0.2 mg/L (≈ 0.826 µM); with Col2 it was 1.8 mg/L (≈ 7.43 µM); with SK-N-SH, 4 mg/L (≈ 16.5 µM). The EC50 in assay [5] came out at 2 mg/L (≈ 8.26 µM); in the assay with SW626 it was 0.3 mg/L (≈ 1.24 µM); in assay [6], 1.2 mg/L; with KB, 0.5 mg/L (≈ 2.06 µM). In the assay on P388, this compound showed a T/C of 110%.

Turning to `CC(C)=CC[C@H]1C(=O)c2ccccc2[C@@H](O)[C@@H]1O`, the outcome in the assay on BC1, with M109 (Mus musculus), with LNCaP, in the assay on Lo1, in the assay with Col2 and in the assay on SK-N-SH was inactive. The result in the assay on KB-V [1], in the assay with SW626, in the assay with KB-V [2] and in the assay on KB was inactive.

For the compound `CC(C)=CC[C@@H]1C[C@H](O)c2ccccc2C1=O`, the outcome with BC1, with M109 (Mus musculus), in the assay with LNCaP, with Lo1, with Col2 and with SK-N-SH was inactive. Further, the result with KB-V [1], in the assay on SW626, in the assay on KB-V [2] and in the assay on KB was inactive.

For `CC(C)=CC[C@@H]1C(=O)c2ccccc2[C@@H](O)[C@@H]1O`, the outcome in the assay on BC1, with M109 (Mus musculus), in the assay on LNCaP, with Lo1, with Col2 and in the assay on SK-N-SH was inactive. In addition, the result in the assay on KB-V [1], in the assay on SW626, in the assay on KB-V [2] and in the assay on KB was inactive.

As to `CC(=O)c1cc2c(o1)C(=O)c1ccccc1C2=O` [NAPABUCASIN], the EC50 in [3] worked out at 0.4 mg/L (≈ 1.67 µM); with M109 (Mus musculus) it was 0.9 mg/L (≈ 3.75 µM); with LNCaP, 0.2 mg/L (≈ 0.833 µM); in [4] it was 0.3 mg/L (≈ 1.25 µM); in the assay with Col2 it was 0.4 mg/L (≈ 1.67 µM); in the assay on SK-N-SH, 0.8 mg/L (≈ 3.33 µM). Besides, the EC50 amounted to 0.9 mg/L (≈ 3.75 µM) in assay [5], 0.2 mg/L (≈ 0.833 µM) in the assay on SW626, 0.9 mg/L in [6] and 0.2 mg/L (≈ 0.833 µM) with KB.
